Converted amounts (≈) assume the structure as drawn. Some results are limits rather than exact numbers.

Among the data in ChEMBL document CHEMBL4627272, “Design, synthesis, and biological activity evaluation of a series of pleuromutilin derivatives with novel C14 side chains” (2020) are MIC values, retold here.

Format in all cases: functional
Assay [1] has as its system Staphylococcus aureus. Put plainly: Antibacterial activity against methicillin-resistant Staphylococcus aureus ATCC 33591 assessed as reduction in bacterial growth incubated for 18 hrs by agar dilution method. The settings on record: ATCC 33591, 18 h. An outline of the steps: (§1)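 CLSI agar dilution MIC. Stocks at 1920 μg/ml in 0.2% DMSO, twofold diluted and mixed into agar plates to final 0.03–128 µg/mL. Inoculum set to 0.5 turbidity, diluted 10-fold and applied by multipoint inoculator within 30 min, about 10^4 CFU per spot. Plates incubated 35 ± 2°C for 18 h. MIC is the lowest concentration with no visible growth.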
Background: In agar dilution, organisms are placed on agar that contains the substance at set levels.

Assay [2] relates to Staphylococcus aureus. Put plainly: Antibacterial activity against methicillin-sensitive Staphylococcus aureus ATCC 29213 assessed as reduction in bacterial growth incubated for 18 hrs by agar dilution method. The settings on record: ATCC 29213, 18 h. An outline of the steps:
as §1

Assay [3] relates to Staphylococcus epidermidis. Put plainly: Antibacterial activity against methicillin-sensitive Staphylococcus epidermidis ATCC 12228 assessed as reduction in bacterial growth incubated for 18 hrs by agar dilution method. The settings on record: ATCC 12228, 18 h. In outline:
as §1

Assay [4] concerns Staphylococcus epidermidis. Put plainly: Antibacterial activity against methicillin-resistant Staphylococcus epidermidis 16-5 assessed as reduction in bacterial growth incubated for 18 hrs by agar dilution method. The settings on record: 16-5, 18 h. An outline of the steps:
as §1

By MIC is commonly meant the smallest concentration in the dilution series that meets the test's criterion for growth inhibition. With `C=C[C@]1(C)C[C@@H](OC(=O)CS[C@@H]2CC[C@H](C(=O)OCC)C[C@H]2NS(=O)(=O)c2ccc(C(C)=O)cc2)[C@]2(C)[C@H](C)CC[C@]3(CCC(=O)[C@H]32)[C@@H](C)[C@@H]1O`, the MIC in assay [1], in assay [2], in assay [3] and in assay [4] was 0.25 µg/mL (≈ 0.335 µM) throughout.
Take `C=C[C@]1(C)C[C@@H](OC(=O)CS[C@@H]2CC[C@H](C(=O)O)C[C@H]2N)[C@]2(C)[C@H](C)CC[C@]3(CCC(=O)[C@H]32)[C@@H](C)[C@@H]1O`: the MIC in assay [1] turned out to be 32 µg/mL (≈ 59.7 µM); in assay [2], 32 µg/mL (≈ 59.7 µM); in assay [3], 2 µg/mL (≈ 3.73 µM); in assay [4] it was 4 µg/mL (≈ 7.47 µM).
`C=C[C@]1(C)C[C@@H](OC(=O)CS[C@@H]2CC[C@H](C(=O)OCC)C[C@H]2NS(=O)(=O)c2ccc(C)cc2)[C@]2(C)[C@H](C)CC[C@]3(CCC(=O)[C@H]32)[C@@H](C)[C@@H]1O`: the MIC in assay [1] stood at 1 µg/mL (≈ 1.39 µM); in assay [2], 1 µg/mL (≈ 1.39 µM); in assay [3], 0.25 µg/mL (≈ 0.348 µM); in assay [4], 0.5 µg/mL (≈ 0.696 µM).
As to `C=C[C@]1(C)C[C@@H](OC(=O)CS[C@@H]2CC[C@H](C(=O)OCC)C[C@H]2N)[C@]2(C)[C@H](C)CC[C@]3(CCC(=O)[C@H]32)[C@@H](C)[C@@H]1O`, the MIC in assay [1] stood at 1 µg/mL (≈ 1.77 µM); in assay [2], 1 µg/mL (≈ 1.77 µM); in assay [3], 0.25 µg/mL (≈ 0.443 µM); in assay [4], 0.25 µg/mL (≈ 0.443 µM).
Take `C=C[C@]1(C)C[C@@H](OC(=O)CS[C@@H]2CC[C@H](C(=O)OCC)C[C@H]2NS(=O)(=O)c2ccc(Cl)cc2)[C@]2(C)[C@H](C)CC[C@]3(CCC(=O)[C@H]32)[C@@H](C)[C@@H]1O`: the MIC in assay [1] was 0.5 µg/mL (≈ 0.677 µM); in assay [2], 1 µg/mL (≈ 1.35 µM); in assay [3], 0.5 µg/mL (≈ 0.677 µM); in assay [4], 0.5 µg/mL (≈ 0.677 µM).
Turning to `C=C[C@]1(C)C[C@@H](OC(=O)CS[C@@H]2CC[C@@H](N)C[C@H]2O)[C@]2(C)[C@H](C)CC[C@]3(CCC(=O)[C@H]32)[C@@H](C)[C@@H]1O` [LEFAMULIN], the minimum inhibitory concentration (MIC) in assay [1] was 0.5 µg/mL (≈ 0.985 µM); in assay [2], 0.25 µg/mL (≈ 0.492 µM); in assay [3] it was no more than 0.03 µg/mL; in assay [4] it was 0.25 µg/mL (≈ 0.492 µM).
For `C=C[C@]1(C)C[C@@H](OC(=O)CS[C@@H]2CC[C@H](C(=O)OCC)C[C@H]2NS(=O)(=O)c2ccc(C#N)cc2)[C@]2(C)[C@H](C)CC[C@]3(CCC(=O)[C@H]32)[C@@H](C)[C@@H]1O`, the MIC in assay [1] came out at 1 µg/mL (≈ 1.37 µM); in assay [2], 1 µg/mL (≈ 1.37 µM); in assay [3], 0.25 µg/mL (≈ 0.343 µM); in assay [4], 0.5 µg/mL (≈ 0.686 µM).
Take `C=C[C@]1(C)C[C@@H](OC(=O)CS[C@@H]2CC[C@H](C(=O)OCC)C[C@H]2NS(=O)(=O)c2ccccc2)[C@]2(C)[C@H](C)CC[C@]3(CCC(=O)[C@H]32)[C@@H](C)[C@@H]1O`: the MIC in assay [1] was found to be 0.5 µg/mL (≈ 0.71 µM); in assay [2], 1 µg/mL (≈ 1.42 µM); in assay [3], 0.5 µg/mL (≈ 0.71 µM); in assay [4], 1 µg/mL (≈ 1.42 µM).
Turning to `C=C[C@]1(C)C[C@@H](OC(=O)CS[C@@H]2CC[C@H](C(=O)OCC)C[C@H]2NS(=O)(=O)c2ccc(Br)cc2)[C@]2(C)[C@H](C)CC[C@]3(CCC(=O)[C@H]32)[C@@H](C)[C@@H]1O`, the MIC in assay [1], in assay [2], in assay [3] and in assay [4] was 1 µg/mL (≈ 1.28 µM) throughout.
For `C=C[C@]1(C)C[C@@H](OC(=O)CS[C@@H]2CC[C@H](C(=O)OCC)C[C@H]2NS(=O)(=O)c2ccc(F)cc2)[C@]2(C)[C@H](C)CC[C@]3(CCC(=O)[C@H]32)[C@@H](C)[C@@H]1O`, the MIC in assay [1] was 1 µg/mL (≈ 1.39 µM); in assay [2], 1 µg/mL (≈ 1.39 µM); in assay [3] it was 0.5 µg/mL (≈ 0.693 µM); in assay [4], 1 µg/mL (≈ 1.39 µM).
For `C=C[C@]1(C)C[C@@H](OC(=O)CS[C@@H]2CC[C@H](C(=O)OCC)C[C@H]2NS(=O)(=O)c2ccc(OC)cc2)[C@]2(C)[C@H](C)CC[C@]3(CCC(=O)[C@H]32)[C@@H](C)[C@@H]1O`, the MIC amounted to 0.25 µg/mL (≈ 0.341 µM) in assay [1], 0.5 µg/mL (≈ 0.681 µM) in assay [2], 0.25 µg/mL (≈ 0.341 µM) in assay [3] and 0.5 µg/mL (≈ 0.681 µM) in assay [4].
Regarding `C=C[C@]1(C)C[C@@H](OC(=O)CS[C@@H]2CC[C@H](C(=O)OCC)C[C@H]2NS(=O)(=O)c2ccc(NC(C)=O)cc2)[C@]2(C)[C@H](C)CC[C@]3(CCC(=O)[C@H]32)[C@@H](C)[C@@H]1O`, the MIC in assay [1], in assay [2], in assay [3] and in assay [4] was 0.5 µg/mL (≈ 0.657 µM) throughout.
As to `C=C[C@]1(C)C[C@@H](OC(=O)CS[C@@H]2CC[C@H](C(=O)OCC)C[C@H]2NS(=O)(=O)c2ccc([N+](=O)[O-])cc2)[C@]2(C)[C@H](C)CC[C@]3(CCC(=O)[C@H]32)[C@@H](C)[C@@H]1O`, the MIC in assay [1] turned out to be 1 µg/mL (≈ 1.34 µM); in assay [2], 1 µg/mL (≈ 1.34 µM); in assay [3] it was 0.5 µg/mL (≈ 0.668 µM); in assay [4] it was 0.5 µg/mL (≈ 0.668 µM).
